Data on 1 compound can be found in ChEMBL document CHEMBL1240482, “Synthesis and antiproliferative evaluation of certain indeno[1,2-c]quinoline derivatives. Part 2” (J Med Chem, 2010).

As a reminder, the Tmax is the time from dosing to the highest level. One may read the half-life as how long it takes for the measured level to halve. High values mean slow decline, low ones rapid decline. The term inhibition denotes the percentage by which the read-out fell short of the control. Usually AUC(0-inf) stands for the area under the concentration-time curve extrapolated to infinity. Read a low AUC(0-inf) as less exposure. Usually bioavailability stands for dose-corrected exposure relative to a reference, in per cent. By MRT is commonly meant the average time that molecules of a dose stay in the body.

The test system of data set [1] is HeLa. Nature of the data set: Cytotoxicity against human HeLa cells after 48 hrs by MTT assay. It is filed as functional. The essentials:
(§1)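 Cells grown in DMEM with 10% FBS at 37 °C and 5% CO2, seeded at 5 × 10^3 per well and allowed 24 h before drug. Serial dilutions from DMSO stocks applied for 48 h. MTT (2 mg/mL in PBS) added for 2 h, formazan dissolved in DMSO, absorbance read at 570 nm. GI50 interpolated by linear regression from at least three points in the 20-80% range; three independent experiments.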
(Tetrazolium dyes change colour on reduction, which living cells bring about.)

Data set [2] deals with Mus musculus. In words: Toxicity to BALB/c mouse assessed as change in glutamic pyruvate transaminase at 20 mg/kg, iv. The format is organism-based. Also on record: dose 20 mg/kg, route intravenous. The following applies: in vivo. The essentials: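 BALB/c mice, 3 per group, randomized by body weight (stratified). Dosed iv via tail vein at 10, 20 or 40 mg/kg in PEG 400/ethanol/water (20/20/60), once every 3 days for 2 weeks; solvent controls. Weighed throughout. After a 24 h fast, heart blood was drawn under ether; GOT, GPT, BUN and creatinine were measured on an analyzer. Liver and kidney taken for H&E.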

The test system of data set [3] is Detroit 551. Nature of the data set: Selectivity index, ratio of IC50 for human Detroit 551 cells to IC50 for human SKHep cells. The format is functional.
Data set [4] in a line: Tmax in CD1 mouse at 20 mg/ kg, po. It is filed as ADME, organism-based. Also on record: dose 20 mg/ kg, route oral. The following applies: in vivo. The essentials:
(§2)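 Male CD-1 (Crl.) mice, 22-24 g, fasted 4 h before dosing; single oral gavage of 20 mg/kg as a suspension in 0.5% methylcellulose/water, 10 mL/kg. Cardiac-puncture plasma (K-EDTA) taken predose to 27 h, three mice per time point; LC-MS/MS quantification.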

Data set [5] in a line: Cell cycle arrest in human BT-483 cells assessed as accumulation at sub-G1 phase at 3 uM after 24 hrs by flow cytometry. It is filed as functional, cell-based. The essentials:
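BT483 cells exposed to 0, 1, 3 or 10 μM for 24 h, then stained with propidium iodide and analysed for DNA content by flow cytometry. The subdiploid (sub-G1) peak, expressed as a percentage of the whole population, is scored as apoptotic.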
On the technique in general: A flow cytometer gives signals particle by particle.

The nature of data set [6]: Half life in CD1 mouse at 20 mg/ kg, po. The format is ADME, organism-based. More on the design: dose 20 mg/ kg, route oral. The settings on record: in vivo. The essentials:
as §2

Data set [7] addresses T1, DNA topoisomerase 1 (Homo sapiens) (UniProt P11387).
T1 sequence (whole entry): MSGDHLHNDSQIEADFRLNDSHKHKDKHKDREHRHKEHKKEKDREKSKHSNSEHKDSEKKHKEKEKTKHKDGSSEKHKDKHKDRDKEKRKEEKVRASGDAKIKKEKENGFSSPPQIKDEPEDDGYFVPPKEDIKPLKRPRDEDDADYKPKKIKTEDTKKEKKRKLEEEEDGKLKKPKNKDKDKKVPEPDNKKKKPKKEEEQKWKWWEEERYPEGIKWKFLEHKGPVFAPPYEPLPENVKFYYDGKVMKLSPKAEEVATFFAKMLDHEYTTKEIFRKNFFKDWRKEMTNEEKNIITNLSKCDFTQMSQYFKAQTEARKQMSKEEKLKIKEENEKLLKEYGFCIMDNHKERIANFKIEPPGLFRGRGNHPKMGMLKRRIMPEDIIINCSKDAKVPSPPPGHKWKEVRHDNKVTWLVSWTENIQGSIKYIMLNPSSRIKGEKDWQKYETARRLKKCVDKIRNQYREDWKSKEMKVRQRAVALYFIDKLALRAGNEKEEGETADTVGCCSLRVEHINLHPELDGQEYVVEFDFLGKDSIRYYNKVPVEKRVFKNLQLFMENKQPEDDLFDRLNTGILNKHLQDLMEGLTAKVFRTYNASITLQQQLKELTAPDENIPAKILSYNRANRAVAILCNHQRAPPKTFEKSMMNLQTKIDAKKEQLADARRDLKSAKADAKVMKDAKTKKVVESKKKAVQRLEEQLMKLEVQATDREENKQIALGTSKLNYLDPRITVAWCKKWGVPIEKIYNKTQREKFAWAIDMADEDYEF
In words: Inhibition of human topoisomerase 1 assessed as decrease in pBR322 mobility on agarose gel at 10 uM by electrophoresis. The essentials:
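Enzyme preincubated with compound before DNA addition; reaction run 30 min at 37 °C and stopped with SDS. Products resolved on 1% agarose, stained with ethidium bromide, quantified by densitometry.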

Data set [8] in a line: Half life in CD1 mouse at 2 mg/ kg, iv. It is filed as ADME, organism-based. More on the design: dose 2 mg/ kg, route intravenous. The settings on record: in vivo. The essentials: (§3)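 Fasted male CD-1 (Crl.) mice, 22-24 g; single tail-vein bolus of 2.0 mg/kg in PEG400/ethanol/water (30/5/65), 10 mL/kg. Cardiac-puncture blood into K-EDTA at 0-27 h, three mice per time point; plasma analysed by LC-MS/MS after acetonitrile precipitation. Parameters calculated from mean plasma concentrations.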

Data set [9] is described as follows: AUC (0 to infinity) in CD1 mouse at 2 mg/ kg, iv. The format is ADME, organism-based. Also on record: time infinity, dose 2 mg/ kg, route intravenous. The following applies: plasma. The essentials: as §3
Data set [10] concerns Detroit 551. In words: Selectivity index, ratio of IC50 for human Detroit 551 cells to IC50 for human BT-483 cells. The format is functional.
The nature of data set [11]: Cytotoxicity against human BT-483 cells after 48 hrs by MTT assay. The settings on record: BT-483, 48 h. The format is functional. The essentials: as §1
Data set [12] can be described thus: Cytotoxicity against human Detroit 551 cells after 48 hrs by MTT assay. It is filed as cell-based. The essentials:
as §1

Data set [13] relates to Mus musculus. In words: Toxicity to BALB/c mouse assessed as survival rate at 10 mg/kg, iv. The format is organism-based. Also on record: dose 10 mg/kg, route intravenous. The settings on record: in vivo. The essentials: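 Balb/C athymic nude mice (6-8 weeks, ~20 g) bearing subcutaneous BT483 breast xenografts (0.5 × 10^6 cells). Treatment began at ~500 mm3 tumour volume: cosolvent formulation diluted in 5% dextrose, iv at 10 or 20 mg/kg once daily for 14 days; controls received vehicle. 3 animals per group. Survival was assessed by Kaplan-Meier analysis at study end, p < 0.05.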

Data set [14] is described as follows: Oral bioavailability in CD1 mouse at 20 mg/ kg, po. It is filed as ADME, organism-based. The following applies: in vivo. The essentials: as §2
Data set [15] concerns Detroit 551. Nature of the data set: Selectivity index, ratio of IC50 for human Detroit 551 cells to IC50 for human A549 cells. The format is functional.
Data set [16] in a line: Mean retention time in CD1 mouse at 20 mg/ kg, po. The format is ADME, organism-based. Also on record: dose 20 mg/ kg, route oral. The following applies: in vivo. The essentials:
as §2

Data set [17] has as its system PC-3. In words: Cytotoxicity against human PC3 cells after 48 hrs by MTT assay. It is filed as functional. The following applies: PC-3, 48 h. The essentials: as §1

Regarding `COc1ccc2c(c1)/C(=N\OCCN1CCCC1)c1c-2c(O)nc2ccccc12`, the GI50 in data set [1] (read-out: GI50) is 0.23 µM; in data set [1] (read-out: pGI50 (converted)), 0.229 µM; in [11], 0.79 µM; in [17], 1.83 µM. Further, the Activity entry in [2] was “Non-toxic”; in data set [5], 58%; in [13], “Non-toxic”. The figures for the RatioGI50 in data set [3], in data set [10] and in data set [15] were 10.03, 15.75 and 13.98, respectively. Also, the time of peak concentration (Tmax) in data set [4] turned out to be 1 h. For the same compound, the half-life in data set [6] is 2.2 h; in data set [8], 1.5 h. Besides, the inhibition in [7] is 71%. In addition, in data set [9], the AUC(0-inf) was 0.172 µg·h/mL. The compound further yielded a GI50 at 48 h in data set [12] of 12.4 µM. Besides, in [14], the bioavailability was 10.9%. In [16], this compound registered a mean residence time (MRT) of 3.4 h.
